{
  "source": "ChEMBL document CHEMBL1132314",
  "about": "“Synthesis and amyloid binding properties of rhenium complexes: preliminary progress toward a reagent for SPECT imaging of Alzheimer's disease brain” (J Med Chem, 1999)",
  "key": {"[1]": {"assay": "Bmax value was measured on A-beta-40 fibrils at high salt", "how_it_was_run": "(§1)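 Synthetic Aβ40 fibrils (50 µM total Aβ40 stock, 20 µL added to 180 µL probe solution) were incubated with probe at 2–18 µM final in pH 7.4 10 mM phosphate, with 100 or 0 mM NaCl. Stocks for the Re complexes were in methanol, ≤3 vol % final. The mixture was held 1 h at 25 °C, then fibrils were pelleted by centrifugation.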"}, "[2]": {"assay": "max value was measured on A-beta-40 fibrils at low salt", "how_it_was_run": "as §1"}, "[3]": {"assay": "Apparent dissociation constant was measured at 10 mM salt", "how_it_was_run": "as §1"}, "[4]": {"assay": "Apparent dissociation constant was measured at 110 mM salt", "how_it_was_run": "as §1"}, "[5]": {"assay": "Partition coefficient (P)", "conditions": "octanol/water"}},
  "data": [
    {"smiles": "Nc1c(/N=N/c2ccc(-c3ccc(/N=N/c4cc(S(=O)(=O)O)c5ccccc5c4N)cc3)cc2)cc(S(=O)(=O)O)c2ccccc12", "note": "[CONGO RED]", "values": [
      {"measurement": "Bmax", "setting": "[1]", "value": 2.6},
      {"measurement": "Bmax", "setting": "[2]", "value": 0.6},
      {"measurement": "Kd", "setting": "[3]", "value": 1.1, "unit": "µM"},
      {"measurement": "Kd", "setting": "[4]", "value": 1.5, "unit": "µM"},
      {"measurement": "P", "setting": "[5]", "value": 0.16}
    ]}
  ]
}
